pKi: −log10 of the molar value. Active and inactive are the calls of the source. No rule for the calls is given here. Peptide text beside a SMILES is read from it. * marks the point of attachment. NH(4-amidinobenzyl) = N=C(N)c1ccc(CN*)cc1
Key:
[1] = biological target: Furin (Homo sapiens, UniProt P09958); experiment: Inhibition of recombinant human furin expressed in drosophila S2 cells using pyrGlu-Arg-Thr-Lys-Arg-7-amido-4-methylcoumarin as substrate after 60 mins by spectrofluorometry method; format: cell-based
Procedure, shortened: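 Human recombinant purified furin at 2 units/100 µL (0.54 nM), in 100 mM HEPES pH 7.5, 1 mM CaCl2, 1 mM β-mercaptoethanol, 1.8 mg/mL BSA. His-containing peptides run instead in 20 mM BisTris pH 6.5 with the same additives. Substrate 100 µM, KM 5.04 µM. Inhibitor 1 nM to 10 µM; 60 min at 37°C. Fluorescence ex 370 / em 460 nm. Ki by Morrison equation; triplicate experiments, mean ± SD.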

[2] = biological target: T1, Proprotein convertase subtilisin/kexin type 6 (Homo sapiens, UniProt P29122); experiment: Inhibition of recombinant human PACE4 expressed in drosophila S2 cells using pyrGlu-Arg-Thr-Lys-Arg-7-amido-4-methylcoumarin as substrate after 60 mins by spectrofluorometry method; format: cell-based
T1 sequence (P29122 whole entry): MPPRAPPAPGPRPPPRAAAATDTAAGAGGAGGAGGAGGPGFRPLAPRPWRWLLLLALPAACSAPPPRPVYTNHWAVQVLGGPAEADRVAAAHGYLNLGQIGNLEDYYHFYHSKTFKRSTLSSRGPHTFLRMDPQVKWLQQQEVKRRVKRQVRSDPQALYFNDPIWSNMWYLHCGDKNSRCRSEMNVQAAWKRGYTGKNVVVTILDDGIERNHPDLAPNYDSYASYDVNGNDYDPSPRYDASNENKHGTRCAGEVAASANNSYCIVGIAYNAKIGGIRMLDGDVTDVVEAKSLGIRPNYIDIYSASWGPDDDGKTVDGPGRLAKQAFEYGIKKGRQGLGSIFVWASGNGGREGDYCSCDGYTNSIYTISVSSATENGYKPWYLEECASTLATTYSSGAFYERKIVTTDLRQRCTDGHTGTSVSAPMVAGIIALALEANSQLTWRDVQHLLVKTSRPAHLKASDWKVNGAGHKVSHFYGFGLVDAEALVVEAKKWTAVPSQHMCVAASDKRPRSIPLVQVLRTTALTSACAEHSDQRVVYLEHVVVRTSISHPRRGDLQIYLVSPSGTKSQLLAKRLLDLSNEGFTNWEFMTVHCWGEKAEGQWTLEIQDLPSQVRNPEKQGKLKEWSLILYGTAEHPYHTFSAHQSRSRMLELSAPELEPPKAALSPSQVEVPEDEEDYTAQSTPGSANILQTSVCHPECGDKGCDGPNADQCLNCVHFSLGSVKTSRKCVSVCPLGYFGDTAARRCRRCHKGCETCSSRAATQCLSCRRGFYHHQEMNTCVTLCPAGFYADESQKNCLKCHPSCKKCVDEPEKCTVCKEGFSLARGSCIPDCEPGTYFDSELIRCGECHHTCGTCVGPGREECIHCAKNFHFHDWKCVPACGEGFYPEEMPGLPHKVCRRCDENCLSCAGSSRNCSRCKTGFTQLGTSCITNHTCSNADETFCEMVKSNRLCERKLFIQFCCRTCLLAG
Procedure, shortened: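 Human recombinant purified PACE4 at 2 units/100 µL (20.18 nM), in 20 mM BisTris pH 6.5, 1 mM CaCl2, 1.8 mg/mL BSA. Substrate 100 µM, KM 4.035 µM. Inhibitor 1 nM to 10 µM; 60 min at 37°C. Fluorescence ex 370 / em 460 nm. Ki by Morrison tight-binding equation; three independent experiments, mean ± SD.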

[3] = species: Homo sapiens; experiment: Selectivity index, ratio of Ki for recombinant human furin expressed in drosophila S2 cells to Ki for recombinant human PACE4 expressed in drosophila S2 cells; format: cell-based
Procedure, shortened: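 Ratio Ki(furin)/Ki(PACE4). […] PACE4 buffer was BisTris pH 6.5; furin buffer was HEPES pH 7.5, or BisTris pH 6.5 for His peptides. Ki fitted by Morrison equation from three independent experiments.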

[4] = test system: DU-145; experiment: Antiproliferative activity against human DU145 cells assessed as reduction in metabolic activity at 25 to 100 uM after 72 hrs by MTT assay; format: functional, cell-based
Procedure, shortened: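 First-pass MTT screen of each library peptide on DU145 cells (RPMI 1640, 5% FBS, 1500 cells/well, poly-L-lysine plates). Peptides added 24 h after seeding at 25, 50 and 100 µM in fresh serum medium for 72 h. MTT 1 mg/mL for 4 h; 2-propanol HCl solubilisation. Activity normalised to water vehicle. Mean ± SEM of at least two independent experiments.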

Sequence of Furin (P09958 whole entry): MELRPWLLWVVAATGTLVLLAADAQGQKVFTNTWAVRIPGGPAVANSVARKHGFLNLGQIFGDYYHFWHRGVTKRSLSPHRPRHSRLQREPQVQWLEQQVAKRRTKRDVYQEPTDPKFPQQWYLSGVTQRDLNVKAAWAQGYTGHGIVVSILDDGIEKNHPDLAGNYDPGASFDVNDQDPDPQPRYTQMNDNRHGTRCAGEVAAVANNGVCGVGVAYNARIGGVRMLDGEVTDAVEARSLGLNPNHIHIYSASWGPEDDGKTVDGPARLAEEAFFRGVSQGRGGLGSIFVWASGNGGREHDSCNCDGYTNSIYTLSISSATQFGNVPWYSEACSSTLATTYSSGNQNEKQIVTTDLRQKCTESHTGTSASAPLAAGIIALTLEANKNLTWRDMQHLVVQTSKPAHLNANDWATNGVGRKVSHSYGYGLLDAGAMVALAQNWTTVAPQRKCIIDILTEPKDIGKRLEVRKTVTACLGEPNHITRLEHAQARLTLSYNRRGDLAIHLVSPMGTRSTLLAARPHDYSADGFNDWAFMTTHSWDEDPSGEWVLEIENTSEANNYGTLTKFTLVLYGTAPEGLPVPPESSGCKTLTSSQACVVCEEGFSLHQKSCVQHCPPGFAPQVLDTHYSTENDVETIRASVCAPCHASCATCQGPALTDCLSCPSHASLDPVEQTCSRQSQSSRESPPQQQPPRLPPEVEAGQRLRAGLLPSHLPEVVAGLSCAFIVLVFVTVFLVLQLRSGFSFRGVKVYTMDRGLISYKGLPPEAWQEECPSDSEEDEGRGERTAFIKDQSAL

Compound	pKi [1]	pKi [2]	Ratio Ki [3]	Activity [4]
CC(=O)N[C@@H](CC(N)=O)C(=O)N[C@@H](CC(C)C)C(=O)N[C@@H](CC(C)C)C(=O)N[C@@H](CC(C)C)C(=O)N[C@@H](CCCNC(=N)N)C(=O)N[C@H](C(=O)N[C@@H](CCCCN)C(=O)NCc1ccc(C(=N)N)cc1)C(C)C (Ac-NLLLRVK-{NH(4-amidinobenzyl)})	8.51	8.22	0.5	inactive
CC(=O)N[C@@H](Cc1cnc[nH]1)C(=O)N[C@@H](CC(C)C)C(=O)N[C@@H](CC(C)C)C(=O)N[C@@H](CC(C)C)C(=O)N[C@@H](CCCNC(=N)N)C(=O)N[C@H](C(=O)N[C@@H](CCCCN)C(=O)NCc1ccc(C(=N)N)cc1)C(C)C (Ac-HLLLRVK-{NH(4-amidinobenzyl)})	8.74	8.89	1.4	inactive
CC(=O)N[C@@H](CC(C)C)C(=O)N[C@@H](CC(C)C)C(=O)N[C@@H](CC(C)C)C(=O)N[C@@H](CC(N)=O)C(=O)N[C@@H](CCCNC(=N)N)C(=O)N[C@H](C(=O)N[C@@H](CCCCN)C(=O)NCc1ccc(C(=N)N)cc1)C(C)C (Ac-LLLNRVK-{NH(4-amidinobenzyl)})	8.52	8.77	1.8	inactive
CC(=O)N[C@@H](CCCCN)C(=O)N[C@@H](CC(C)C)C(=O)N[C@@H](CC(C)C)C(=O)N[C@@H](CC(C)C)C(=O)N[C@@H](CCCNC(=N)N)C(=O)N[C@H](C(=O)N[C@@H](CCCCN)C(=O)NCc1ccc(C(=N)N)cc1)C(C)C (Ac-KLLLRVK-{NH(4-amidinobenzyl)})	9.40	9.52	1.3	inactive
CC(=O)N[C@@H](CC(C)C)C(=O)N[C@@H](CC(C)C)C(=O)N[C@@H](CC(C)C)C(=O)N1CCC[C@H]1C(=O)N[C@@H](CCCNC(=N)N)C(=O)N[C@H](C(=O)N[C@@H](CCCCN)C(=O)NCc1ccc(C(=N)N)cc1)C(C)C (Ac-LLLPRVK-{NH(4-amidinobenzyl)})	8.40	8.22	0.7	inactive
CC(=O)N[C@@H](CC(C)C)C(=O)N[C@@H](CC(C)C)C(=O)N[C@@H](CCC(N)=O)C(=O)N[C@@H](CC(C)C)C(=O)N[C@@H](CCCNC(=N)N)C(=O)N[C@H](C(=O)N[C@@H](CCCCN)C(=O)NCc1ccc(C(=N)N)cc1)C(C)C (Ac-LLQLRVK-{NH(4-amidinobenzyl)})	8.30	8.39	1.2	inactive
CC(=O)N[C@@H](CC(C)C)C(=O)N[C@@H](CCC(=O)O)C(=O)N[C@@H](CC(C)C)C(=O)N[C@@H](CC(C)C)C(=O)N[C@@H](CCCNC(=N)N)C(=O)N[C@H](C(=O)N[C@@H](CCCCN)C(=O)NCc1ccc(C(=N)N)cc1)C(C)C (Ac-LELLRVK-{NH(4-amidinobenzyl)})	7.64	7.29	0.5	inactive
CC(=O)N[C@@H](CC(C)C)C(=O)N[C@@H](CC(C)C)C(=O)N[C@@H](CC(C)C)C(=O)N[C@@H](C)C(=O)N[C@@H](CCCNC(=N)N)C(=O)N[C@H](C(=O)N[C@@H](CCCCN)C(=O)NCc1ccc(C(=N)N)cc1)C(C)C (Ac-LLLARVK-{NH(4-amidinobenzyl)})	8.30	8.40	1.3	inactive
CC(=O)N[C@@H](CC(C)C)C(=O)N[C@@H](CC(N)=O)C(=O)N[C@@H](CC(C)C)C(=O)N[C@@H](CC(C)C)C(=O)N[C@@H](CCCNC(=N)N)C(=O)N[C@H](C(=O)N[C@@H](CCCCN)C(=O)NCc1ccc(C(=N)N)cc1)C(C)C (Ac-LNLLRVK-{NH(4-amidinobenzyl)})	9.00	8.40	0.3	inactive
CC(=O)N1CCC[C@H]1C(=O)N[C@@H](CC(C)C)C(=O)N[C@@H](CC(C)C)C(=O)N[C@@H](CC(C)C)C(=O)N[C@@H](CCCNC(=N)N)C(=O)N[C@H](C(=O)N[C@@H](CCCCN)C(=O)NCc1ccc(C(=N)N)cc1)C(C)C (Ac-PLLLRVK-{NH(4-amidinobenzyl)})	8.96	8.52	0.4	inactive
CC(=O)N[C@@H](C)C(=O)N[C@@H](CC(C)C)C(=O)N[C@@H](CC(C)C)C(=O)N[C@@H](CC(C)C)C(=O)N[C@@H](CCCNC(=N)N)C(=O)N[C@H](C(=O)N[C@@H](CCCCN)C(=O)NCc1ccc(C(=N)N)cc1)C(C)C (Ac-ALLLRVK-{NH(4-amidinobenzyl)})	8.52	8.82	2	inactive
CC(=O)N[C@@H](CC(C)C)C(=O)N[C@@H](CC(C)C)C(=O)N[C@@H](CO)C(=O)N[C@@H](CC(C)C)C(=O)N[C@@H](CCCNC(=N)N)C(=O)N[C@H](C(=O)N[C@@H](CCCCN)C(=O)NCc1ccc(C(=N)N)cc1)C(C)C (Ac-LLSLRVK-{NH(4-amidinobenzyl)})	7.82	7.44	0.4	inactive
CC(=O)N[C@@H](CC(C)C)C(=O)N1CCC[C@H]1C(=O)N[C@@H](CC(C)C)C(=O)N[C@@H](CC(C)C)C(=O)N[C@@H](CCCNC(=N)N)C(=O)N[C@H](C(=O)N[C@@H](CCCCN)C(=O)NCc1ccc(C(=N)N)cc1)C(C)C (Ac-LPLLRVK-{NH(4-amidinobenzyl)})	8.82	9.00	1.5	inactive
CC(=O)N[C@@H](CC(C)C)C(=O)N[C@@H](CC(C)C)C(=O)N[C@@H](CC(C)C)C(=O)N[C@@H](CO)C(=O)N[C@@H](CCCNC(=N)N)C(=O)N[C@H](C(=O)N[C@@H](CCCCN)C(=O)NCc1ccc(C(=N)N)cc1)C(C)C (Ac-LLLSRVK-{NH(4-amidinobenzyl)})	8.40	8.70	2	inactive
CSCC[C@H](NC(=O)[C@H](CC(C)C)NC(=O)[C@H](CC(C)C)NC(=O)[C@H](CC(C)C)NC(C)=O)C(=O)N[C@@H](CCCNC(=N)N)C(=O)N[C@H](C(=O)N[C@@H](CCCCN)C(=O)NCc1ccc(C(=N)N)cc1)C(C)C (Ac-LLLMRVK-{NH(4-amidinobenzyl)})	8.47	8.43	0.9	inactive
CC(=O)N[C@@H](CC(C)C)C(=O)N[C@@H](CC(C)C)C(=O)N[C@@H](CC(C)C)C(=O)N[C@H](C(=O)N[C@@H](CCCNC(=N)N)C(=O)N[C@H](C(=O)N[C@@H](CCCCN)C(=O)NCc1ccc(C(=N)N)cc1)C(C)C)[C@@H](C)O (Ac-LLLTRVK-{NH(4-amidinobenzyl)})	8.35	8.55	1.6	inactive
CC(=O)N[C@@H](CC(C)C)C(=O)N[C@@H](CC(C)C)C(=O)N[C@@H](CC(C)C)C(=O)N[C@@H](CCCCN)C(=O)N[C@@H](CCCNC(=N)N)C(=O)N[C@H](C(=O)N[C@@H](CCCCN)C(=O)NCc1ccc(C(=N)N)cc1)C(C)C (Ac-LLLKRVK-{NH(4-amidinobenzyl)})	9.05	8.70	0.5	inactive
CC(=O)N[C@@H](CC(C)C)C(=O)N[C@@H](CC(C)C)C(=O)N[C@H](C(=O)N[C@@H](CC(C)C)C(=O)N[C@@H](CCCNC(=N)N)C(=O)N[C@H](C(=O)N[C@@H](CCCCN)C(=O)NCc1ccc(C(=N)N)cc1)C(C)C)[C@@H](C)O (Ac-LLTLRVK-{NH(4-amidinobenzyl)})	7.74	7.41	0.5	inactive

Source: ChEMBL document CHEMBL4049407, “Positional Scanning Identifies the Molecular Determinants of a High Affinity Multi-Leucine Inhibitor for Furin and PACE4” (J Med Chem, 2017)
